# Screening results deposited in PubChem by Broad Institute.
# Env fusion inh: inhibitors of HIV-1 Env-driven cell-cell fusion, primary screen, HeLa-JRFL effector, CEM21 target cells, luciferase. inhibition, % at 12.3 µM. 1.1% of 360,000 active. AID 651610, 2012;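 active = mean replicate inhibition score of at least 50 and every replicate individually at or above 50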;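 also: 0% = plate neutral controls and 100% = maraviroc near 300 nM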
# GSK3beta inhib: human GSK3beta kinase inhibitors, primary screen, biochemical, cell-free homogeneous, HTS | 0.038% of 300,000 active | activity score (negative = inhibition), % at 10 µM | GST-GSK3beta kinase, ADP-Glo luminescence, 60 min; hits give low values | Glycogen synthase kinase-3 beta (Homo sapiens), P49841;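 active = more than half of replicate wells score below -50%, meaning over 50% inhibition versus plate controls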;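 also: 0% = median DMSO wells and -100% = median GW8510 positive control wells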
#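 Test system: GST-fused GSK3beta enzyme, cell-free | Quantity: 1.6 ng GST-GSK3beta enzyme per well | Reagent: 25 µM ATP with peptide substrate | Schedule: 60 min enzyme reaction, room temperature | Signal: Luminescent ADP-Glo measurement of ADP formed | Read-out basis: Score relative to plate controls | Control set: DMSO and 20 µM GW8510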
# GSK3A inh: blockers of GSK3A enzyme activity – biochemical, luminescence, cell-free homogeneous, HTS, primary screen; inhibition, % at 10 µM; Glycogen synthase kinase-3 alpha (Homo sapiens), P49840; 0.1% of 320,000 active; GSK-3 alpha kinase, ADP-Glo luminescence, 60 min; AID 2650, 2010;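 active = more than half of replicates show inhibition above 20%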;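 also: GST-tagged GSK-3 alpha with peptide substrate and 25 µM ATP; 0% = DMSO neutral wells and 100% = GW8510 positive control wells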
# Target sequence (P49840 whole entry, looked up): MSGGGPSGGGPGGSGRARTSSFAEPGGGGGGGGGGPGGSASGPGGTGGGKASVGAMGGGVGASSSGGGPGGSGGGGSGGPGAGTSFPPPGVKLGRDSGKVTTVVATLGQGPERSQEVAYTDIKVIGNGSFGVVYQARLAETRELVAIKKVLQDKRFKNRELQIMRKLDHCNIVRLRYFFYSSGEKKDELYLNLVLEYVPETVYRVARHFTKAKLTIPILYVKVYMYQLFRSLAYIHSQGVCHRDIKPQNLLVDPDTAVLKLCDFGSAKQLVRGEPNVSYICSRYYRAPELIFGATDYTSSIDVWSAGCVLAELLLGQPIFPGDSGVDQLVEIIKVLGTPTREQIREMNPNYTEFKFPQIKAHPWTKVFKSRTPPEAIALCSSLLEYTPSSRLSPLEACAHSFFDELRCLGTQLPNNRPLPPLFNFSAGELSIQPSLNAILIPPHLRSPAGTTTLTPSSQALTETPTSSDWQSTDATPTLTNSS
# CDK5 p35 inh: inhibitors of human CDK5/p35 kinase, primary screen, biochemical, single concentration; Recombinant CDK5/p35, ADP-Glo luminescence, 60 min; Cyclin-dependent kinase 5 (Homo sapiens) + Cyclin-dependent kinase 5 activator 1 (Homo …; 0.01% of 330,000 active; inhibition, % at 10 µM;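 active = highest replicate inhibition of at least 50% and at least 75% of replicates reaching 50%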;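 also: plate controls were DMSO neutral control for no effect and GW8510 at 10 µM for full effect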
# STK33 kinase inh: inhibitors of purified STK33 kinase, primary screen, biochemical, ADP-Glo luminescence, homogeneous, cell-free | Serine/threonine-protein kinase 33 (Homo sapiens), Q9BYT3 | MBP phosphorylation | inhibition, % at 10 µM | 0.073% of 320,000 active;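 active = inhibition at or above 25%, using the most active replicate where run in duplicate; inactive = inhibition below 25%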
# INS-1E GSIS act: GLuc luminescence reporter in INS-1E cells, primary screen for activators of glucose-dependent secretion of insulin; activation, % at 16.6 µM; INS-1E GLuc reporter insulin secretion, 2-3 h; 0.61% of 370,000 active;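 active = lowest replicate activation of at least 40%, so every replicate reaches that level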;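 also: 0% = median of neutral control wells and 100% = median of IBMX positive control wells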
# * = called active by the depositor; . = not tested or not shown; [ ] = another dose, or the depositor's remark. Sampled rows, rich in hits. Any-hit rate of the full collection: about 1.4%.
SMILES,Env fusion inh,GSK3beta inhib,GSK3A inh,CDK5 p35 inh,STK33 kinase inh,INS-1E GSIS act
C[C@@H]1CN([C@H](C)CO)C(=O)c2cc(NC(=O)Cn3cnnn3)ccc2O[C@@H]1CN(C)C(=O)Nc1ccc(F)cc1,-0.2[16.7 µM],.,.,.,.,-0.7
COc1ccc2c3c(n(C)c2c1)[C@@H](CO)N(C(=O)CC1CC1)CC31CN(C(=O)CC2CC2)C1,3.9[16.7 µM],.,.,.,.,0.0
CCSc1ccc([C@@H]2[C@@H]3C(=O)N(CC)C(=O)[C@@H]3[C@]3(C(=O)OC)CCCCN23)cc1,62.7*,-0.4,-1.0,0.9,0.0,.
COc1ccc(OC)c(/C=C/C(=O)OCC(=O)N2C(C)CCCC2C)c1 (configuration not stated),91.5*,.,0.2,0.1,0.7,-36.5
Cc1cc(-n2c(C)cc(C(=O)CSc3ncnc4ccccc34)c2C)no1,51.2*,-8.3,.,0.8,0.2,.
COc1cccc(C(=O)N(Cc2ccccc2)Cc2cc3cc4c(cc3[nH]c2=O)OCCO4)c1,-21.9,4.2,-0.3,-1.9,-0.9,-8.0
COc1cccc(C(=O)OCC(=O)N2CCc3ccccc32)c1OC,-50.6,.,.,0.6,.,6.7
O=C(C[C@H]1C[C@H]2c3cc(NC(=O)C4CCC4)ccc3O[C@H]2[C@@H](CO)O1)NCc1ccc2c(c1)OCO2,77.8*[16.7 µM],.,.,.,.,5.6
CN1/C(=C\C(=O)COC(=O)c2nccnc2N)C(C)(C)c2ccccc21,58.5*,-0.8,4.6,-0.3,2.8,-60.7
CCCCc1c(-c2ccccc2OC)ncn1C(C)c1ccc(Cl)cc1 (configuration not stated),-7.7,.,.,.,.,54.6*
CN(C)CCCN(C(=O)c1ccco1)c1nc2c(F)cccc2s1,-6.9,-4.2,-1.3,-4.1,-2.2,40.7*
C[C@@H]1CN([C@@H](C)CO)C(=O)Cc2cc(NS(=O)(=O)c3cn(C)cn3)ccc2O[C@@H]1CN(C)CC1CC1,-7.8[16.7 µM],.,.,.,.,11.7
Cc1ccc(C2=C(O)c3ccccc3C(=O)C2=O)cc1,-7.3,-6.4,1.2,1.0,0.9,-10.0
CC1(C)C2CCC1(C)C(OC(=O)C[n+]1ccccc1)C2 (configuration not stated),3.1,-4.8,6.0,-0.4,1.5,6.2
O=C(CCl)Nc1ccc(Oc2cnc3ccccc3n2)cc1,55.5*,0.6,0.5,-2.3,-0.1,.
CCCCNC(=O)CSc1cc(=O)n(C)c2ccccc12,-51.4,2.4,-3.0,-1.3,-2.5,.
COc1cccc(C#Cc2cnc3c(c2)C(=O)N([C@H](C)CO)C[C@@H](C)[C@H](CN(C)C(=O)C2CCOCC2)O3)c1,7.5[16.7 µM],.,.,.,.,16.7
O=C(COc1ccc(-n2cnnn2)cc1)Nc1ccc(F)c(F)c1,73.7*,.,-8.7,0.1,-1.8,-0.4
COc1ccc(NC(=O)Nc2ccc3c(c2)N(C)C(=O)CS3)cc1OC,-18.8,2.8,-3.7,-0.3,1.6,1.1
COc1ccc(NC(=O)CSc2ccc(NC(C)=O)cc2)cc1S(=O)(=O)N1CCOCC1,6.8,.,-1.0,1.1,-2.9,-14.8
CCCCn1c(SCC(=O)Nc2nnc(C(C)C)s2)nc2c1c(=O)n(C)c(=O)n2C,55.0*,-3.0,-1.2,1.4,-1.9,-20.2
O=C(COc1ccc(Cl)cc1Cl)N1CCCN(C(=O)COc2ccc(Cl)cc2Cl)CC1,83.5*,2.8,-0.4,-1.7,-3.9,-24.6
COc1ccc(NC(=O)Nc2ccc3c(c2)C(=O)N([C@@H](C)CO)C[C@@H](C)[C@@H](CN(C)C(=O)Nc2ccc4c(c2)OCO4)OCCCC[C@@H](C)O3)cc1,3.4[16.7 µM],.,.,.,.,-15.4
CC(=O)Nc1sc(N/N=C\c2cccc(Cl)c2)nc1-c1cccs1,.,0.6,0.6,-1.4,-0.8,68.5*
CN1c2ccc(-c3ccccc3)cc2[C@H]2[C@H](CCN2C(=O)Cc2ccccn2)[C@@H]1CO,.,.,.,.,.,-2.3
SMILES,Env fusion inh,GSK3beta inhib,GSK3A inh,CDK5 p35 inh,STK33 kinase inh,INS-1E GSIS act
Cc1cccc(NC(=O)C2CCCN2S(=O)(=O)c2ccc3c(c2)n(C)c(=O)c(=O)n3C)c1 (configuration not stated),-3.5,0.7,-1.0,1.9,2.6,.
CCN(c1ccccc1)S(=O)(=O)c1ccc(OC)c(OC)c1,.,-3.0,0.8,0.7,-0.4,55.3*
CCCCCCCCCCOC(=O)Cn1c(COc2ccccc2C)[n+](C)c2ccccc21,.,-8.5,23.7,2.2,21.4,138.8*
COc1ccccc1NC(=O)CSc1nnc(-c2ccccc2)o1,-72.4,-1.6,.,1.0,0.2,84.2*
COc1ccc(NC(=O)N[C@H]2CC[C@@H](CCNC(=O)Nc3cc(F)ccc3F)O[C@H]2CO)cc1,.,.,.,.,.,-8.2
Cc1ccccc1S(=O)(=O)N(C)C[C@@H]1OCc2ccccc2-c2c(n(C)c3ccccc23)C(=O)N([C@H](C)CO)C[C@@H]1C,73.9*,.,.,.,.,-19.2
Fc1ccc(C(c2nnnn2CCc2ccccc2)N2CCCc3ccccc32)cc1 (configuration not stated),90.2*,1.8,-0.9,1.0,-1.4,.
CC(C)c1ccc(S(=O)(=O)N2CCC(C(=O)NCc3ccco3)CC2)cc1,56.1*,.,.,0.6,.,-0.8
C[C@@H]1CN([C@@H](C)CO)C(=O)c2c(c3ccccc3n2C)-c2ccccc2CO[C@H]1CN(C)S(=O)(=O)c1ccc(C#N)cc1,69.2*,.,.,.,.,-2.4
COC(=O)[C@@]12CCCCN1[C@H](c1ccc(-c3ccc(Cl)c(Cl)c3)cc1)[C@H]1C(=O)N(C)C(=O)[C@H]12,16.8,.,1.2,0.2,0.3,-9.2
CO[C@@H]1CN(C)C(=O)c2ccc(NC(=O)C3CC3)cc2OC[C@H](C)N(CC2CCCC2)C[C@H]1C,.,.,.,.,.,-20.5
CCN(C[C@H]1N[C@@](C)(C(=O)OC)[C@H]2C(=O)N(Cc3ccccc3)C(=O)[C@@H]12)C(=O)NC(C)C,-31.3,.,0.9,-0.4,-1.0,27.6
